Measured values published in ChEMBL document CHEMBL4813968, “Synthesis and evaluation of 3'-fluorinated 7-deazapurine nucleosides as antikinetoplastid agents” (Eur J Med Chem, 2021).
pEC50: −log10 of the molar value.

What was measured:
[1] = system: Trypanosoma cruzi; assay: Antitrypanosomal activity against Trypanosoma cruzi Tulahuen CL2 infected in human MRC5 cells assessed as inhibition of parasite growth incubated for 7 days by chlorophenol red-fl-D-galactopyranoside based spectrophotometric analysis; type: functional, organism-based; conditions: Tulahuen CL2, MRC5, 168 h
How it was run: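 T. cruzi Tulahuen CL2 β-galactosidase strain was maintained on MRC-5_SV2 cells. Wells held 4×10³ cells plus 4×10⁴ parasites with a 10-point 4-fold compound series, final DMSO <1%. After 7 days at 37 °C, 5% CO₂, substrate was added and absorbance read at 540 nm after 4 h at 37 °C. IC₅₀ was taken from % reduction versus infected and uninfected controls.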

[2] = Selectivity index, ratio of EC50 for cytotoxicity against mouse primary macrophage to EC50 for antileishmanial activity against Leishmania infantum MHOM/MA(BE)/67 infected in mouse primary peritoneal macrophages; type: toxicity; conditions: read-out: Ratio EC50
[3] = system: Trypanosoma brucei brucei; assay: Antitrypanosomal activity against Trypanosoma brucei brucei assessed as parasite growth inhibition; type: functional, organism-based
[4] = system: Trypanosoma brucei rhodesiense; assay: Antitrypanosomal activity against Trypanosoma brucei rhodesiense assessed as parasite growth inhibition; type: functional, organism-based
[5] = system: Leishmania infantum; assay: Antileishmanial activity against Leishmania infantum MHOM/MA(BE)/67 infected in mouse primary peritoneal macrophages treated 2 hrs post-infection and incubated for 5 days by Giemsa staining based microscopic analysis; type: functional, organism-based; conditions: MHOM/MA(BE)/67, Peritoneal macrophage
How it was run: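 Peritoneal macrophages from mice, harvested 2 days after 2% potato starch stimulation, infected after 48 h with L. infantum in supplemented RPMI-1640 with 5% FCS. Compounds were added 2 h post-infection as a 10-point 4-fold dilution series, final DMSO <1%, and incubated 5 days at 37 °C, 5% CO₂. Amastigotes per macrophage were counted after 10% Giemsa staining, and IC₅₀ was taken from % reduction versus untreated-infected controls.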

[6] = system: MRC5; assay: Cytotoxicity against human MRC5 cells assessed as reduction in cell viability after 3 days by resazurin dye based fluorimetric analysis; conditions: MRC5, 72 h
How it was run: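 MRC-5_SV2 cells, 1.5×10⁵ cells/mL in MEM with Earl's salts, L-glutamine, NaHCO₃ and 5% inactivated FCS, were exposed 3 days at 37 °C, 5% CO₂ to a 10-point 4-fold dilution series, final DMSO <1%. Resazurin was added for 4 h, fluorescence read at ex 550/em 590 nm, and IC₅₀ derived versus untreated and medium controls.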

[7] = Selectivity index, ratio of EC50 for cytotoxicity against human MRC5 cells to EC50 for antitrypanosomal activity against Trypanosoma cruzi Tulahuen CL2 infected in human MRC5 cells; type: toxicity, cell-based; conditions: read-out: Ratio EC50
How it was run: (§1)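 Selectivity index is the MRC-5 EC₅₀ divided by the parasite EC₅₀.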

[8] = system: Macrophage; assay: Cytotoxicity against mouse primary macrophage cells assessed as reduction in cell viability; type: cell-based
How it was run: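 Macrophage toxicity was scored microscopically within the L. infantum assays, using cell detachment, lysis and granulation. At least 500 cells over adjacent fields were scored semi-quantitatively, and CC₅₀ was taken from % reduction in normal cells versus untreated controls.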

[9] = Selectivity index, ratio of EC50 for human MRC5 cells to EC50 for antitrypanosomal activity against Trypanosoma brucei rhodesiense; type: toxicity; conditions: read-out: Ratio EC50; how it was run: as §1
[10] = Selectivity index, ratio of EC50 for human MRC5 cells to EC50 for antitrypanosomal activity against Trypanosoma brucei brucei; type: toxicity; conditions: read-out: Ratio EC50; how it was run: as §1

SMILES | pEC50 [1] | selectivity ratio [2] | pEC50 [3] | pEC50 [4] | pEC50 [5] | pEC50 [6] | selectivity ratio [7] | pEC50 [8] | selectivity ratio [9] | selectivity ratio [10]
Nc1nc2c(ncn2[C@@H]2O[C@H](CO)[C@@H](F)[C@H]2O)c(=O)[nH]1 | 4.46 | > 1 | 4.38 | < 4.19 | 4.33 | 4.38 | 1 | < 4.19 |  | 
Nc1ncnc2c1ccn2[C@@H]1O[C@H](CO)[C@@H](F)[C@H]1O | 5.04 | > 2 | 4.65 | 5.83 | 4.63 | < 4.19 | > 7 | < 4.19 | > 44 | > 2
OC[C@H]1O[C@@H](n2cc(Br)c3c(O)ncnc32)[C@H](O)[C@H]1F | < 4.19 |  | 4.80 | 5.80 | < 4.19 | < 4.19 |  | < 4.19 | > 41 | > 4
Nc1ncnc2c1c(Cl)cn2[C@@H]1O[C@H](CO)[C@@H](F)[C@H]1O | 7.15 | 1 | 6.89 | 7.51 | 7.05 | 4.86 | 194 | 6.89 | 448 | 108
O=c1[nH]cnc2c1c(F)cn2[C@@H]1O[C@H](CO)[C@@H](F)[C@H]1O | < 4.19 |  | < 4.19 | < 4.19 | < 4.19 | < 4.19 |  | < 4.19 |  | 
COc1ncnc2c1c(Br)cn2[C@@H]1O[C@H](CO)[C@@H](F)[C@H]1O | < 4.19 |  | 5.06 | 4.29 | < 4.19 | < 4.19 |  | < 4.19 | 1 | 7
COc1nc(N)nc2c1ccn2[C@@H]1O[C@H](CO)[C@@H](F)[C@H]1O | < 4.19 |  | < 4.19 | < 4.19 | < 4.19 | < 4.19 |  | < 4.19 |  | 
Nc1ncnc2c1ccn2[C@@H]1O[C@H](CO)[C@H](F)[C@H]1O | < 4.19 |  | 7.40 | 8.20 | < 4.19 | < 4.19 |  | < 4.19 | > 10100 | > 1590
CCc1cn([C@@H]2O[C@H](CO)[C@@H](F)[C@H]2O)c2ncnc(N)c12 | < 4.19 |  | 4.69 | 4.67 | < 4.19 | 4.39 | < 1 | < 4.19 | 2 | 2
Nc1ncnc2c1c(Br)cn2[C@@H]1O[C@H](CO)[C@@H](F)[C@H]1O | 7.39 | 3 | 7.51 | 7.55 | 6.43 | 4.49 | 779 | 5.99 | 1150 | 
N#Cc1cn([C@@H]2O[C@H](CO)[C@@H](F)[C@H]2O)c2ncnc(N)c12 | 5.02 | < 1 | 4.98 | 6.42 | 5.69 | 5.88 | < 1 | 5.70 | 3 | 
Nc1ncnc2c1c(C(F)(F)F)cn2[C@@H]1O[C@H](CO)[C@@H](F)[C@H]1O | 5.50 | 1 | 5.69 | 5.69 | 4.56 | 5.15 |  | 4.49 | 3 | 3
COc1ncnc2c1ncn2[C@@H]1O[C@H](CO)[C@@H](F)[C@H]1O | 4.52 |  | 4.47 | 4.45 | < 4.19 | < 4.19 | > 2 | < 4.19 | 2 | 2
COc1nc(N)nc2c1c(Br)cn2[C@@H]1O[C@H](CO)[C@@H](F)[C@H]1O | < 4.19 |  | < 4.19 | < 4.19 | < 4.19 | < 4.19 |  | < 4.19 |  | 
O=c1[nH]cnc2c1c(Cl)cn2[C@@H]1O[C@H](CO)[C@@H](F)[C@H]1O | < 4.19 |  | < 4.19 | < 4.19 | < 4.19 | < 4.19 |  | < 4.19 |  | 
O=c1[nH]cnc2c1c(I)cn2[C@@H]1O[C@H](CO)[C@@H](F)[C@H]1O | < 4.19 |  | < 4.19 | < 4.19 | < 4.19 | < 4.19 |  | < 4.19 |  | 
O=c1[nH]cnc2c1ncn2[C@@H]1O[C@H](CO)[C@@H](F)[C@H]1O | 5.37 |  | < 4.19 | < 4.19 | < 4.19 | < 4.19 | > 15 | < 4.19 |  | 
Nc1ncnc2c1c(F)cn2[C@@H]1O[C@H](CO)[C@@H](F)[C@H]1O | 6.60 |  | 6.33 | 6.80 | 5.76 | 5.26 | 22 | 5.70 | 27 | 9
Nc1nc(N)c2ncn([C@@H]3O[C@H](CO)[C@@H](F)[C@H]3O)c2n1 | < 4.19 |  | < 4.19 | < 4.19 | < 4.19 | < 4.19 |  | < 4.19 |  | 
O=c1[nH]cnc2c1c(Br)cn2[C@@H]1O[C@H](CO)[C@@H](F)[C@H]1O | < 4.19 |  | < 4.19 | < 4.19 | < 4.19 | < 4.19 |  | < 4.19 |  | 
Nc1nc2c(ccn2[C@@H]2O[C@H](CO)[C@@H](F)[C@H]2O)c(=O)[nH]1 | < 4.19 |  | < 4.19 | < 4.19 | < 4.19 | < 4.19 |  | < 4.19 |  | 
O=c1[nH]cnc2c1ccn2[C@@H]1O[C@H](CO)[C@@H](F)[C@H]1O | < 4.19 |  | < 4.19 | < 4.19 | < 4.19 | < 4.19 |  | < 4.19 |  | 
O=c1[nH]cnc2c1c(-c1ccccc1)cn2[C@@H]1O[C@H](CO)[C@@H](F)[C@H]1O | < 4.19 |  | < 4.19 | < 4.19 | < 4.19 | < 4.19 |  | < 4.19 |  | 
Nc1ncnc2c1ncn2[C@@H]1O[C@H](CO)[C@@H](F)[C@H]1O | 6.26 | > 2 | 7.49 | 7.77 | 4.56 | 5.31 | 9 | < 4.49 | 296 | 154
O=C(Cn1ccnc1[N+](=O)[O-])NCc1ccccc1 [BENZNIDAZOLE] | 5.69 |  |  |  |  |  |  |  |  | 
CCCCCCCCCCCCCCCCOP(=O)([O-])OCC[N+](C)(C)C [MILTEFOSINE] |  |  |  |  | 5.13 |  |  |  |  | 
Cc1ccc(C(=O)Nc2ccc(S(=O)(=O)O)c3cc(S(=O)(=O)O)cc(S(=O)(=O)O)c23)cc1NC(=O)c1cccc(NC(=O)Nc2cccc(C(=O)Nc3cc(C(=O)Nc4ccc(S(=O)(=O)O)c5cc(S(=O)(=O)O)cc(S(=O)(=O)O)c45)ccc3C)c2)c1 [SURAMIN] |  |  | 7.52 |  |  |  |  |  |  | 
